# Article PMC12067261 (Proceedings of the National Academy of Sciences of the …, 2025)
# pIC50: −log10 of the molar value. Several values for one entry are separate records, joined by “and”; a condition that tells them apart may be missing. Identical values can stand only once. Like-named read-outs stand apart in the source and are kept apart here.
# Key:
# [1] = as published previously ref 28; cited from earlier work
# in vitro = conditions: human, plasma
# [2] = system: Mab type strain ATCC19977; assay: microbe, parasite or virus in culture; conditions: Mycobacteroides abscessus, ATCC19977, read-out: IC50 in CAMHB
# [3] = system: Mab ATCC19977 (wild type); type: cell-based, Mycobacterium abscessus subsp. abscessus; conditions: concentration that inhibits 90% growth
# [4] = system: Mab ATCC19977 replicating cultures; assay: microbe, parasite or virus in culture; type: cell-based, Mycobacterium abscessus subsp. abscessus
# [5] = system: intracellular M. abscessus ATCC 19977 pTEC27 in THP-1 macrophages; assay: Growth inhibition of intracellular Mab in THP-1 derived macrophages; type: cell-based, Mycobacterium abscessus; conditions: Mycobacteroides abscessus, ATCC19977, THP-1, read-out: MacIC50
# Caseum binding = type: in vitro ADME
# [6] = Pharmacokinetic studies in mice; type: in vivo, CD-1 mice
# [7] = system: THP-1 derived macrophages; assay: Uptake into THP-1 macrophages; type: in vitro ADME; conditions: intracellular to extracellular concentration ratio
# CYP3A4 mRNA = assay: CYP3A4 induction at the mRNA level in human hepatocytes; type: in vitro ADME
# HepG2 cells = assay: Cytotoxicity assays; type: cell-based, human; conditions: indirect measure of selectivity
# [8] = system: M. abscessus subsp. abscessus ATCC 19977; assay: Efficacy in the GM-CSF KO mouse model of acute Mab infection; type: in vivo, GM-CSF KO (B6.129S-Csf2tm1Mlg/J) mice; conditions: 7 daily oral doses, 25 mg/kg
# Mab ATCC19977 = assay: Spontaneous mutant selection; type: cell-based, Mycobacterium abscessus; conditions: solid medium containing 4× MIC
# [9] = system: 76 M. abscessus clinical isolates covering the 3 Mab subspecies; assay: microbe, parasite or virus in culture; type: cell-based, Mycobacterium abscessus; conditions: Mycobacteroides abscessus
# [10] = system: intracellular Mab ATCC19977 in THP-1 macrophages; type: cell-based, Mycobacterium abscessus; conditions: 48 h treatment, compared to the start of treatment
# Outline: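 Intracellular bactericidal assay in THP-1-derived macrophages infected with M. abscessus subsp. abscessus ATCC19977. Test compound was added 2 h after infection at 1 and 10 µM and left on for 48 h. Each condition was run in technical triplicate.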
# [11] = system: Mab type strain ATCC19977
# [12] = Table 2
structure (smiles),measurement,setting,value
"O=C1CCc2c(OC[C@]3(O)CCN(c4c(F)cc(Cl)cc4F)C[C@H]3O)ccc(F)c2N1 [OPC-167832, Quabodepistat]",plasma fu,[1],~ 1%
same,fraction unbound,in vitro,0.0122
same,pIC50,[2],6.92
"CO[C@H]1/C=C/O[C@@]2(C)Oc3c(C)c(O)c4c(c3C2=O)C2=NC3(CCN(CC(C)C)CC3)NC2=C(NC(=O)/C(C)=C\C=C\[C@H](C)[C@H](O)[C@@H](C)[C@@H](O)[C@@H](C)[C@H](OC(C)=O)[C@@H]1C)C4=O [RBT, Rifabutin]",WT Mab MIC,[3],2.0 µM
same,MBC,"[4]; Mycobacteroides abscessus, ATCC19977, read-out: MBC90",3.5 µM
same,kill plateau at 8× MIC,"[4]; replicating cultures, 3 d",approximately 2 log
same,pIC50,[5],6.15
same,fraction unbound,Caseum binding,0.0094
same,fAUC/MIC at 10 mg/kg,[6]; AUC corrected for fraction unbound,0.2
same,Bioavailability,"[6]; CD-1 mice, oral",69.2%
same,half-life,"[6]; female, CD-1, mouse, plasma",258 min
same,clearance,"[6]; female, CD-1, mouse, plasma, iv, 5 mg/kg",10.3 mL/min/kg
same,Vd,"[6]; female, CD-1, mouse, plasma, iv, 5 mg/kg, Vd, CD-1 mice, i.v. 5 mg/kg",3.9 L/kg
same,plasma concentrations relative to potency values,"[6]; oral 25 mg/kg, CD-1 mice",did not achieve therapeutic concentrations
same,THP-1 IC/EC,[7],26
same,CYP3A4 induction @ 1 µM,CYP3A4 mRNA; 1 µM,33 fold and 33.4 fold
same,CYP3A4 induction @ 10 µM,CYP3A4 mRNA; 10 µM,43 fold and 42.7 fold
same,HepG2 CC50/MIC,HepG2 cells,154
same,effect on lung bacterial burden,[8],neither reduced lung burden nor prevented bacterial growth
same,frequency of resistance,Mab ATCC19977,2.6 × 10^−8
same,MIC50,[9]; read-out: MIC50 against clinical isolates,4.7 µM
same,MIC90,[9]; read-out: MIC90 against clinical isolates,9.1 µM
same,activity against intracellular Mab in macrophages at 1 and 10 µM,[10],did not inhibit intracellular growth of Mab
same,IC50 serum shift,[11],8.1 fold
same,fraction unbound,"in vitro; fu human, human plasma",0.036
same,fraction unbound,"in vitro; plasma fu (human), Table 2",0.0384
same,pIC50,[2],5.92
CO[C@H]1/C=C/O[C@@]2(C)Oc3c(C)c(O)c4c(c3C2=O)C2=NC3(CCN(CC(C)C)CC3)NC2=C(NC(=O)/C(C)=C/C=C/[C@H](C)[C@H](O)[C@@H](C)[C@@H](O)[C@@H](C)[C@H](OC(=O)Nc2c(C)nc3ccccn23)[C@@H]1C)C4=O [UMN-131],IC50 serum shift,[11],3.3 fold
same,pIC50,"[11]; read-out: IC50 in 1:1 CAMHB:hSerum, 1:1 CAMHB:human serum",6.70
same,pIC50,"[11]; read-out: IC50 in CAMHB, CAMHB devoid of plasma proteins",7.22
same,plasma fu (human),[12],6.55%
